# From the RNAGym collection of RNA variant scans (doi:10.1126/science.aae0568)
# This sample holds only a part of the variants without activity.
# B1: tRNA (parent)
# chain: GUUCCGUUGGCGUAAUGGUAACGCGUCUCCCUCCUAAGGAGAAGACUGCGGGUUCGAGUCCCGUACGGAACG
# Variants of: B1
# Assay: yeast fitness relative to wild type (ratio to wild type); higher = fitter; tRNA-Arg(CCU), competitive growth, 37 C, YPD
# Method in brief: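 Gene amplicons from the start population and from each of six end populations were read by 100-nucleotide paired-end sequencing. Those end populations came from pooled Saccharomyces cerevisiae strains carrying tRNA-Arg(CCU) gene variants at the native locus, competed in YPD at 37°C for 24 hours. Fitness relative to wild type was worked out from changes in genotype frequencies. Genotypes needed ≥ 100 starting reads, and estimates < 0.5 were set to 0.5.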
row,Variant,yeast fitness
1,A21U A69U,0.686
2,U8C C55A C61G,≤ 0.5
3,A21U C27G A40G,≤ 0.5
4,U2C U13C G41A,0.602
5,A15G A20C A21C G23A G52U,≤ 0.5
6,U7C A15C A40G A57G,0.649
7,G18C A70G,0.588
8,C4G U7G A21C,≤ 0.5
9,G18A C24G G39C,≤ 0.5
10,C5G G41C U47A,0.526
11,G58A A70G,0.949
12,U3G U47A G68C,≤ 0.5
13,C29A C61G,≤ 0.5
14,A14G C27G C31U,0.501
15,A20C A70C,0.862
16,C4U C5A C60A C62U U64C G68A A69C,0.579
17,C24U C34G G56A,≤ 0.5
18,U28G U32A G38C,0.653
19,A15C C31U A45U G51C,≤ 0.5
20,C30A C49A C61U,≤ 0.5
21,C11U G48A G51C,0.832
22,G23A A43G A70U,0.648
23,C11U U19C,0.941
24,U47G C62G A69U,0.545

row,Variant,yeast fitness
1,C22A C33G,0.701
2,G58C U64A A69G,0.61
3,C11U C31A,0.725
4,C4U G25A G48C,0.62
5,G12A A14C C34G C55U,≤ 0.5
6,U13G U28A C30A A69U,0.554
7,C22A G23A C34U A57C C66U A69C,0.548
8,G10C G18C A45C G56C A70C,≤ 0.5
9,A15C C22A G25C U28A A36U U54C A57C,≤ 0.5
10,C4U U16A A20G C49U C66U,≤ 0.5
11,C11G A20U C24A G25C A40G G58C,≤ 0.5
12,U3A U13G,0.729
13,U2G G25C G52A A57C A70C,≤ 0.5
14,U16A C46U C55A,≤ 0.5
15,A42C C49A,0.62
16,U2G A21C C22G A45G G51A,0.697
17,U7A C27A G67A,≤ 0.5
18,U8C G10A C11G G12C C29G,≤ 0.5
19,C27G G63A C66G,≤ 0.5
20,U16C A40U G67A,0.536
21,G12A C30U U54A,0.52
22,G23C C34A A36C A37C A40C G67U,≤ 0.5
23,A14C C22A C46A C66U,≤ 0.5
24,A15G G25A C30A G52A,0.563

row,Variant,yeast fitness
1,U3C A36U G39A,≤ 0.5
2,C24G C27U C29G C34G A36G A43U,≤ 0.5
3,C4U G25A G48C C62A,0.551
4,C4G U8C C11G C46U,≤ 0.5
5,G41C C49U,0.894
6,C4U A57G C61U,0.675
7,U3C U28A C55G,≤ 0.5
8,C11G U35A G63C,0.602
9,U7A G10A C27A C30G G41C,≤ 0.5
10,C11A A15G C34G G52C C61U,≤ 0.5
11,U13G A21C C46U G50A U64A A69U,≤ 0.5
12,C22U C29U A37U,≤ 0.5
13,G6A A36U A40G G44U U54C,≤ 0.5
14,U2A G17C C49U,0.571
15,U3G C4A G9A U64A,≤ 0.5
16,C4A A14U A20C U28G C49U,≤ 0.5
17,U16G C22G A43G C46G G56C A69G,≤ 0.5
18,G17A G67C,0.834
19,C11G C24U C30U U54A,≤ 0.5
20,G6C C31U U53C C62U,≤ 0.5
21,G6A C49G,0.904
22,G51C C66A,≤ 0.5
23,G58C U64A,0.81
24,C11U U16C,1.02

row,Variant,yeast fitness
1,C29G A42G G52C,0.702
2,C4U G23C A36C A70U,≤ 0.5
3,U3A G17C A20C U28A C46A,≤ 0.5
4,A37C C62U,0.913
5,U32C C34G G41C,≤ 0.5
6,U2G G9C A15G G48C G51A,≤ 0.5
7,U3A C11G G23C,0.501
8,A20C C61G C62A,≤ 0.5
9,G18A A65U,0.729
10,C22A C24A U26C,0.559
11,G12A A40U,1
12,C24G C66G,0.691
13,U2C U8G C31G A42C G56A C61G,0.507
14,C4G A43C A45G,0.629
15,C5U A14C A42G A65C,≤ 0.5
16,G6A G9C C11G C27U C34U G68A,≤ 0.5
17,U16A G18C G39A G52A,≤ 0.5
18,C34A G44C A70U,0.54
19,G6C G25A A37U A42G,≤ 0.5
20,C34U G52A,0.618
21,C27G C31U U53C,0.573
22,C34U U35A A57C G58A A70U,0.586
23,G10A G17C C22U C30G C33G C61A A69U,≤ 0.5
24,A15C C33U,0.572

row,Variant,yeast fitness
1,C29G C31U A37U,≤ 0.5
2,C4A A69U,0.952
3,U7C U59A,0.765
4,G23C U26C C27U A42U,0.566
5,C24G C30A U47C,0.586
6,A14C A40U G56C G67U,≤ 0.5
7,A37C C46G G51A G52A,≤ 0.5
8,C22U G38C G41C A65G,≤ 0.5
9,C4U U8A A37C,0.821
10,U3C U19A,1.03
11,C31A A42G A43G G68C,0.52
12,A15G U26G G41C A43C C66A,≤ 0.5
13,C4U G51A,0.942
14,C11A C34G A65U,≤ 0.5
15,G6A C24G C34G,≤ 0.5
16,C4U U8A C30U U32G U35A C62U A69C,≤ 0.5
17,U16A A20U G50A,0.513
18,A14C G41A A43C,≤ 0.5
19,U13C U19G A20G C31U G44A,≤ 0.5
20,U19A C27U C29U,0.697
21,C5G A15G U16A A20G U28A C30A C33A A36U G63A A69C,≤ 0.5
22,U13C A20U,1.12
23,G6C U64G,0.63
24,C11A C24U U32A U35C C55A G58A,≤ 0.5

row,Variant,yeast fitness
1,A14C C30A A36G C62U G63A,≤ 0.5
2,C5U G12A U47G C49U G68C,≤ 0.5
3,G12C A20C C31G G51C,≤ 0.5
4,C4A A15U,0.645
5,U2C A37C,0.81
6,G9A G67C,0.932
7,C4G A36U,0.663
8,G12C G23C C49G A57U A65C,≤ 0.5
9,C5A C30G A43C,≤ 0.5
10,G25C U26G C46G A69U,0.521
11,A14U A21C G41A A45G,≤ 0.5
12,C22U U26A C49U A65U,≤ 0.5
13,C24A U64A,0.622
14,C4G G18C G63A,≤ 0.5
15,C5G G38A A43U G56A,≤ 0.5
16,U3C U28A,0.832
17,U8C U16A C33G G41C G56C G58A G63C A65U,≤ 0.5
18,G18C C30G,≤ 0.5
19,A21U A36G A45C,0.581
20,U7C A65U A69U,0.801
21,C5U C60A,0.585
22,G39C G48C G52C,≤ 0.5
23,G10A U13C,0.658
24,C27U A65C A70C,0.69

row,Variant,yeast fitness
1,U47C C66U,0.963
2,A43G C66A,0.791
3,G9A A42C C55G,≤ 0.5
4,A57U C60G G68C,0.532
5,A40U C55U,0.795
6,C11G C24U C34G,≤ 0.5
7,C5G G17A C22U C46U C66U A70C,0.62
8,C22G C46U G50A,0.719
9,C5U A20C A43G,0.658
10,U16C A20U,0.889
11,C11U A20G,0.957
12,A14C U26A C34A G44A G67C,≤ 0.5
13,C30G C49A G68A,≤ 0.5
14,C11G C24U,0.583
15,C31G A65U,0.799
16,U8G G12C G39A,≤ 0.5
17,U2G A21U,0.729
18,G44A A45C G51A,≤ 0.5
19,C29G A43U C66U,≤ 0.5
20,C24G U47G U53C,0.713
21,U13A A14U A20U,0.835
22,C4G A20U G41A A57C,≤ 0.5
23,C5U U26A C60G A70G,≤ 0.5
